Activity calls are given as the source filed them. No cut-off for these calls is given here.
Legend:
[1] = biological target: Glutamate receptor ionotropic, kainate; experiment: Binding affinity towards Ionotropic glutamate receptor kainate by displacement of [3H]-kainic acid radioligand; assay type: protein-complex assay
[2] = biological target: T1, Excitatory amino acid transporter 3 (Rattus norvegicus) (UniProt P51907); experiment: Steady state transport rate by EAAC1 (EAAT3) in mammalian cells; assay type: cell-based
T1 sequence (whole entry): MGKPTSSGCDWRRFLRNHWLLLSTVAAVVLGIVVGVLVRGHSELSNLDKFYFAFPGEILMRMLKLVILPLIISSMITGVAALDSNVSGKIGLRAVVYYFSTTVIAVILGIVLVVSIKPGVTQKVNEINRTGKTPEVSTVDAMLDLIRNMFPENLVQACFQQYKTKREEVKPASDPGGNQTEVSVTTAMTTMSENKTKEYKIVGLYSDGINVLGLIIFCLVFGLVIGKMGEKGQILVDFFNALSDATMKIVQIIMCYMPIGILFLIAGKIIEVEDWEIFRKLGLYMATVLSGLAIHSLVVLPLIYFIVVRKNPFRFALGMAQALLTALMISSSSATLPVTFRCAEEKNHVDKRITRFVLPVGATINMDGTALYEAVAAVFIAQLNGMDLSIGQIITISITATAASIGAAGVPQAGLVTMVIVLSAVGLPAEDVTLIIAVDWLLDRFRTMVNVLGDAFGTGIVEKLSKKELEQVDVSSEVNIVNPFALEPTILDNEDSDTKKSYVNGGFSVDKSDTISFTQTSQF
Procedure, shortened: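 Whole-cell currents from EAAC1-expressing mammalian cells (intracellular SCN-, Vm 0 mV, pH 7.4, 22 °C). Steady-state KS is taken from concentration dependence. Imax ratio is the current at saturating test compound relative to the current at saturating (1 mM) L-glutamate.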

[3] = biological target: T2, Glutamate receptor ionotropic, AMPA (Rattus norvegicus, UniProt P19490+P19491+P19492+P19493); experiment: Binding affinity towards AMPA receptor by displacement of [3H]AMPA radioligand.; assay type: protein-complex assay
Glutamate NMDA receptor = experiment: Binding affinity towards NMDA receptor by displacement of [3H]CGP-39653 radioligand.; assay type: protein-complex assay
[4] = biological target: Glutamate NMDA receptor (Rattus norvegicus) (UniProt P35439+Q00959+Q00960+Q00961+Q62645+Q8VHN2+Q9R1M7); experiment: Binding affinity towards NMDA receptor by displacement of [3H]CGP-39653 radioligand; Not active; assay type: protein-complex assay
[5] = biological target: Glutamate receptor ionotropic, AMPA (Rattus norvegicus) (UniProt P19491+P19492+P19493+P19490); experiment: Binding affinity towards AMPA receptor by displacement of [3H]-AMPA radioligand; Not active; assay type: protein-complex assay
[6] = biological target: Glutamate receptor ionotropic, kainate (Rattus norvegicus) (UniProt P22756+Q01812+P42260+P42264+Q63273); experiment: Binding affinity towards Ionotropic glutamate receptor kainate by displacement of [3H]-kainic acid radioligand; Not active; assay type: protein-complex assay
[7] = biological target: T3, Excitatory amino acid transporter 3 (Rattus norvegicus, UniProt P51907); experiment: Inhibitory activity against EAAC1 (EAAT3) in absence of L-glutamic acid in mammalian cells; assay type: cell-based
T3 sequence (P51907 whole entry): T1 sequence (whole entry)

[8] = biological target: T3, Excitatory amino acid transporter 3; experiment: Inhibitory activity against EAAC1 (EAAT3) in presence of 20 uM L-glutamic acid in mammalian cells; assay type: cell-based
[9] = biological target: T3, Excitatory amino acid transporter 3; experiment: Inhibitory activity against EAAC1 (EAAT3) in absence of L-glutamic acid.
[10] = biological target: T3, Excitatory amino acid transporter 3; experiment: Inhibitory activity against EAAC1 (EAAT3) in presence of 20 uM L-glutamic acid.
[11] = biological target: T2, Glutamate receptor ionotropic, AMPA; experiment: Binding affinity towards AMPA receptor by displacement of [3H]AMPA radioligand; assay type: protein-complex assay

| SMILES | Ki [1] | Ks [2] | Ki (Glutamate NMDA receptor) | NA [4] | NA [5] | NA [6] | further results |
| --- | --- | --- | --- | --- | --- | --- | --- |
| N[C@@H](CCc1nc(C(=O)O)co1)C(=O)O | 8 µM | 100 µM | 3 µM |  |  |  | Ki [3]: 41 µM |
| N[C@@H](CCC(=O)O)C(=O)O |  | 5.1 µM |  |  |  |  |  |

Further lines, with some results ahead:

| Ki [1] | Ks [2] | Ki (Glutamate NMDA receptor) | NA [4] | NA [5] | NA [6] | SMILES | further results |
| --- | --- | --- | --- | --- | --- | --- | --- |
|  | 31 µM |  | inactive | inactive | inactive | N[C@@H](CC1=N[C@H](C(=O)O)CO1)C(=O)O |  |
|  |  |  | inactive | inactive | inactive | O=C(O)[C@H]1N=C(c2ccccc2)O[C@@H]1C(=O)O | Ki [7]: 14 µM; Ki [8]: 42 µM |
|  |  |  | inactive | inactive | inactive | O=C(O)c1nc(-c2ccccc2)oc1C(=O)O | Ki [9]: 75 µM; Ki [10]: 530 µM |
| 14 µM | 730 µM | 9 µM |  |  |  | N[C@@H](CCC1=N[C@H](C(=O)O)CO1)C(=O)O | Ki [11]: 103 µM |

— ChEMBL document CHEMBL1134543, “A rational approach to the design of selective substrates and potent nontransportable inhibitors of the excitatory amino acid transporter EAAC1 (EAAT3). new glutamate and aspartate analogues as potential neuroprotective agents” (J Med Chem, 2001)
